Results gathered from unrelated publications.
Lines come from different studies, so protocols differ.
Target: 5-hydroxytryptamine receptor 3A (HTR3A, Homo sapiens, UniProt P46098)
Concentration: 10 µM
Residues used in one study (P46098 24-478): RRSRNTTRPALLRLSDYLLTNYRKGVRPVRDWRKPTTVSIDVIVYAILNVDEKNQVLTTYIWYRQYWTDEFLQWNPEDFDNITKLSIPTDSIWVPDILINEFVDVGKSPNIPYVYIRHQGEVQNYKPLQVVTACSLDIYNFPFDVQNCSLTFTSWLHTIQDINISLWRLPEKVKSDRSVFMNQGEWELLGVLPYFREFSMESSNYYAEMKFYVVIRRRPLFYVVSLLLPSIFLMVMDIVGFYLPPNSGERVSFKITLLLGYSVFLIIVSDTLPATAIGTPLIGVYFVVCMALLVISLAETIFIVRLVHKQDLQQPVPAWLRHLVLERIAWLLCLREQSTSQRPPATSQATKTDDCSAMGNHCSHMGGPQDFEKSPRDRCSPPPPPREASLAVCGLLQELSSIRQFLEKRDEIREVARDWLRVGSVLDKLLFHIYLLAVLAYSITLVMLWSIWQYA

| SMILES | test | endpoint | result |
| --- | --- | --- | --- |
| Nc1ncc(-c2nc(N3CCOCC3)nc(N3CCOCC3)n2)c(C(F)F)n1 | cell-free assay | remaining signal | 100% |
| C[C@H](C(=O)N[C@H]1COc2ccccc2[C@@H]1S(C)(=O)=O)c1ccc(F)cc1 | cell-free assay | inhibition | 6% |
| CCN(CC)CCCC[C@H](NC(=O)[C@H](CC(C)C)NC(=O)[C@H](C)NC(=O)[C@H](Cc1ccccc1)NC(=O)c1ccc(C(C)(C)C)cc1)C(=O)N[C@@H](CO)C(=O)OC | ligand displacement, radioligand | inhibition | -21% |
| CC(C)N1CCC[C@H]1CNC(=O)c1cn(C2CCCC2)c(=O)c2c1c1ccccc1n2C | ligand displacement, radioligand | inhibition | -4% |
| Cn1cncc1[C@@](O)(COc1ccc(C#N)cc1-c1ccc(OC(F)(F)F)cc1)c1ccc(C#N)cc1 | cell-free assay | inhibition | -0.62% |
| COc1ccc(N=Nc2ccc3[nH]cc(CCN(C)C)c3c2)cc1 | ligand displacement, radioligand | inhibition | < 50% |
| COc1cc2c3c(c1OC)-c1cc4c(cc1CC3N(C)CC2)OCO4 (racemic) | ligand displacement, radioligand | inhibition | 44.6% |
| CC(C)Cn1cnc2c(N)nc3ccccc3c21 | ligand displacement, radioligand | inhibition | 8% |
| c1ccc(C(NCCNC(c2ccccc2)c2ccccc2)c2ccccc2)cc1 | cell-free assay | inhibition | -16% |
| Cc1c(N2CCNCC2)nc2ccc(Br)cc2c1C(=O)NC[C@H](CCC(=O)O)c1ccccc1Cl | cell-free assay | inhibition | 86% |
| Clc1ccc2c(C3CCN(CCc4c[nH]c5ccccc45)CC3)c[nH]c2c1 | ligand displacement, radioligand | inhibition | 38% |
